Reference: ChEMBL document CHEMBL5107964, “Development of 2-deoxystreptamine-nucleobase conjugates for the inhibition of oncogenic miRNA production” (RSC Med Chem, 2022)
Activity calls are given as the source filed them. The rule behind the calls is not given here.

What was measured:
[1] = Binding affinity to 5'FAM-labeled Precursor microRNA-18a (unknown origin) incubated for 4 hrs by fluorescence-based assay
Procedure, shortened: (§1)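 Each 5'-FAM-labelled pre-miRNA (10 nM) was folded in 20 mM Tris-HCl pH 7.4, 12 mM NaCl, 1 mM DTT by heating at 90°C for 2 min, holding at 4°C for 10 min and returning to room temperature over 15 min. Ligand was added in 15 dilutions (0.030 nM–0.5 mM). Fluorescence (ex 485, em 535 nm) was read after 4 h. Runs were in duplicate, repeated at least three times, and KD came from a 1:1 binding model.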

[2] = Binding affinity to 5'FAM-labeled Precursor microRNA-148a (unknown origin) incubated for 4 hrs by fluorescence-based assay; procedure, shortened: as §1
[3] = Selectivity ratio of Kd for binding affinity to 5'FAM-labeled Precursor microRNA-372 (unknown origin) in presence of tRNA to Kd for binding affinity to 5'FAM-labeled Precursor microRNA-372 (unknown origin)
[4] = Binding affinity to 5'FAM-labeled Precursor microRNA-372 (unknown origin) assessed as dissociation constant incubated for 4 hrs in presence of DNA by fluorescence-based assay
Procedure, shortened: (§2)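 KD was measured with 10 nM folded 5'-FAM-pre-miR-372 in 20 mM Tris-HCl pH 7.4, 12 mM NaCl, 1 mM DTT, with 100 eq. competitor added to the RNA. Competitor was tRNA or duplex DNA from two 15-mer strands annealed at 90°C for 5 min then slowly cooled. Ligand was added in 15 dilutions (0.030 nM–0.5 mM) and fluorescence (ex 485, em 535 nm) read after 4 h. A 1:1 model was fitted.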

[5] = Inhibition of 5'FAM-labeled and 3'DAB-labeled Precursor microRNA-372 (unknown origin) assessed as inhibition of Dicer-induced pre-miR-372 cleavage by measuring fluorescence incubated for 4 hrs in presence of human recombinant Dicer by FRET Dicer assay
Procedure, shortened: (§3)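 The pre-miRNA beacon (50 nM; 5'-FAM, 3'-dabcyl) in 20 mM Tris-HCl pH 7.4, 12 mM NaCl, 1 mM DTT was preincubated with inhibitor (12 dilutions) for 30 min at room temperature. Human recombinant Dicer was then added. After 4 h at 37°C the fluorescence increase (ex 485, em 535 nm) was read. Assays were in duplicate, repeated three times, and IC50 was obtained by nonlinear regression.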

[6] = Inhibition of 5'FAM-labeled and 3'DAB-labeled Precursor microRNA-148a (unknown origin) assessed as inhibition of Dicer-induced pre-miR-148a cleavage by measuring fluorescence incubated for 4 hrs in presence of human recombinant Dicer by FRET Dicer assay; procedure, shortened: as §3
[7] = Binding affinity to 5'FAM-labeled Precursor microRNA-372 (unknown origin) assessed as dissociation constant incubated for 4 hrs in presence of tRNA by fluorescence-based assay; procedure, shortened: as §2
[8] = Selectivity ratio of Kd for binding affinity to 5'FAM-labeled Precursor microRNA-372 (unknown origin) in presence of DNA to Kd for binding affinity to 5'FAM-labeled Precursor microRNA-372 (unknown origin)
[9] = Inhibition of 5'FAM-labeled and 3'DAB-labeled Precursor microRNA-18a (unknown origin) assessed as inhibition of Dicer-induced pre-miR-18a cleavage by measuring fluorescence incubated for 4 hrs in presence of human recombinant Dicer by FRET Dicer assay; procedure, shortened: as §3
[10] = Inhibition of Precursor microRNA-372 in human HEK293 cell lysate assessed as inhibition of Dicer-induced pre-miR-372 maturation by measuring fluorescence incubated for 4 hrs by FRET Dicer assay; format: subcellular
Procedure, shortened: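 The FRET cleavage assay used 50 nM pre-miR-372 beacon (5'-FAM, 3'-dabcyl), with HEK293 whole-cell lysate in place of recombinant enzyme. Inhibitor was preincubated with the beacon for 30 min at room temperature. After 4 h at 37°C the fluorescence rise (ex 485, em 535 nm) was measured. IC50 was obtained by nonlinear regression.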

[11] = Binding affinity to 5'FAM-labeled Precursor microRNA-372 (unknown origin) assessed as dissociation constant incubated for 4 hrs by fluorescence-based assay; procedure, shortened: as §1

Activity [1] | Activity [2] | Selectivity ratio [3] | Kd [4] | IC50 [5] | IC50 [6] | Kd [7] | Selectivity ratio [8] | IC50 [9] | IC50 [10] | Kd [11] | SMILES
Active | Active | 1.1 | 4.27 µM | 81.1 µM | 18.2 µM | 3.92 µM | 1.2 | 20.3 µM | > 500 µM | 3.53 µM | Nc1cccc(-c2cn(Cc3cn(CCO[C@H]4[C@H](O)[C@@H](O)[C@H](N)C[C@@H]4N)nn3)cn2)c1
 |  |  | > 1000 µM |  |  | > 1000 µM |  |  |  | 101 µM | Nc1ccn(Cc2cn(CCO[C@H]3[C@H](O)[C@@H](O)[C@H](N)C[C@@H]3N)nn2)c(=O)n1
 |  |  | > 1000 µM |  |  | > 1000 µM |  |  |  | 17.1 µM | N[C@@H]1C[C@H](N)[C@@H](OCCn2cc(Cn3ccc(O)nc3=O)nn2)[C@H](O)[C@H]1O
 |  |  | 47.1 µM |  |  | > 1000 µM | 4.2 |  |  | 11.1 µM | Nc1ncnc2c1ncn2Cc1cn(CCO[C@H]2[C@H](O)[C@@H](O)[C@H](N)C[C@@H]2N)nn1

Further lines, the compound ahead of its results:

SMILES | Activity [1] | Activity [2] | Selectivity ratio [3] | Kd [4] | IC50 [5] | IC50 [6] | Kd [7] | Selectivity ratio [8] | IC50 [9] | IC50 [10] | Kd [11]
NC[C@@H]1O[C@H](O[C@H]2[C@@H](O)[C@H](O[C@@H]3[C@@H](O)[C@H](N)C[C@H](N)[C@H]3O[C@H]3O[C@H](CN)[C@@H](O)[C@H](O)[C@H]3N)O[C@@H]2Cn2cc(Cn3cnc(-c4cccc(NC(=O)c5ccccc5)c4)c3)nn2)[C@H](N)[C@@H](O)[C@@H]1O |  |  | 1.1 | 0.0244 µM | 8.3 µM |  | 0.0208 µM | 1.3 |  | 20.4 µM | 0.0189 µM
N[C@@H]1C[C@H](N)[C@@H](OCCn2cc(CCC(=O)NCC(=O)Nc3nc(-c4ccccc4)cs3)nn2)[C@H](O)[C@H]1O | Active | Active | 1.7 | 11 µM | 74.9 µM | 85.3 µM | 8.56 µM | 2.1 | 89.5 µM |  | 5.13 µM
N[C@@H]1C[C@H](N)[C@@H](OCCn2cc(Cn3cnc(-c4cccc(NC(=O)c5ccccc5)c4)c3)nn2)[C@H](O)[C@H]1O | Active | Active |  | 2.96 µM | 12.6 µM |  | 2.64 µM |  |  | 29.5 µM | 0.627 µM
CCCCNC(=O)Nc1cccc(-c2cn(Cc3cn(C[C@H]4O[C@@H](O[C@@H]5[C@@H](O)[C@H](N)C[C@H](N)[C@H]5O[C@H]5O[C@H](CN)[C@@H](O)[C@H](O)[C@H]5N)[C@H](O)[C@@H]4O[C@H]4O[C@@H](CN)[C@@H](O)[C@H](O)[C@H]4N)nn3)cn2)c1 |  |  | 1.1 | 0.0222 µM | 25.6 µM |  | 0.0164 µM | 1.5 |  |  | 0.0461 µM
N[C@@H]1C[C@H](N)[C@@H](O)[C@H](O)[C@H]1O |  |  |  |  |  |  |  |  |  |  | > 1000 µM
CCCCNC(=O)Nc1cccc(-c2cn(Cc3cn(CCO[C@H]4[C@H](O)[C@@H](O)[C@H](N)C[C@@H]4N)nn3)cn2)c1 |  |  | 2.2 | 2.11 µM | 72.4 µM |  | 3.65 µM | 1.3 |  |  | 1.62 µM
N[C@@H]1C[C@H](N)[C@@H](OCCn2cc(Cn3cnc(-c4cccc(NC(=O)c5ccc6ccccc6c5)c4)c3)nn2)[C@H](O)[C@H]1O | Active | Active | 1.3 | 9.02 µM | > 100 µM | > 500 µM | 8.51 µM | 1.3 | 177 µM |  | 6.78 µM
